Key:
[1] = Solubility in pH 7.4 PBS buffer at […] incubated at 37 degC by HPLC; type: physicochemical
[2] = target: T1, Neutrophil elastase (Homo sapiens) (UniProt P08246); assay: Inhibition of human leukocyte elastase at 25 uM assessed as Kinact/Ki ratio incubated for 15 mins by spectrofluorometry
T1 sequence (whole entry): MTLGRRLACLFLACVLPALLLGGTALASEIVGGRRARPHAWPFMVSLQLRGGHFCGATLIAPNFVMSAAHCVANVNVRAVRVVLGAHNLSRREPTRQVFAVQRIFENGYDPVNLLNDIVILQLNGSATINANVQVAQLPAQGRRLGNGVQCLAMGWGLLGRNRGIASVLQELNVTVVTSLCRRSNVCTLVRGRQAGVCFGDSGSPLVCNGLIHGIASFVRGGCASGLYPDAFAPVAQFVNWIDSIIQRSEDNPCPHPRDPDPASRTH

[3] = Inhibition of chymotrypsin at 25 uM assessed as Kinact/Ki ratio incubated for 15 mins by spectrofluorometry
[4] = Inhibition of trypsin at 25 uM assessed as Kinact/Ki ratio incubated for 15 mins by spectrofluorometry
[5] = target: Pancreatic elastase (Sus scrofa) (UniProt P08419+P00772); assay: Inhibition of porcine pancreatic elastase at 25 uM assessed as Kinact/Ki ratio incubated for 15 mins by spectrofluorometry; type: protein assay
[6] = Half life in 80% human plasma at […] incubated at 37 degC by HPLC; type: ADME, cell-free
Method in brief: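 DMSO stock (50 mM) added to freshly isolated pooled healthy-donor human plasma diluted to 80% with PBS pH 7.4, final 3 mg/mL or 0.1 mg/mL; incubated 37 °C; compound remaining monitored by HPLC over time to give half-life.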

[7] = Half life in pH 7.4 PBS buffer at […] incubated at 37 degC by HPLC; type: physicochemical
[8] = Selectivity ratio of Kinact/Ki ratio for porcine pancreatic elastase to Kinact/Ki ratio for human leukocyte elastase
[9] = Solubility in 80% human plasma at […] incubated at 37 degC by HPLC; type: ADME, cell-free
Homo sapiens [10] = species on record: Homo sapiens; assay: Selectivity ratio of Kinact/Ki ratio for chymotrypsin to Kinact/Ki ratio for human leukocyte elastase
[11] = target: T1, Neutrophil elastase (Homo sapiens); assay: Irreversible inhibition of human leukocyte elastase assessed as recovery of enzyme activity using MeOSuc-AAPV-AFC substrate at 200 uM treated for 15 mins followed by dialysis measured up to 50 days by fluorescence assay; design: scale not given: the % may be the effect or the level left
[12] = Drug degradation in pH 7.4 PBS buffer assessed as compound hydrolysis at […] measured after 48 hrs at 37 degC by HPLC; type: physicochemical; conditions: read-out: Drug degradation
[13] = Chemical stability in pH 7.4 PBS buffer assessed as compound remaining at […] measured after 6 days at 37 degC by HPLC; type: physicochemical; conditions: read-out: Stability
Homo sapiens [14] = species on record: Homo sapiens; assay: Selectivity ratio of Kinact/Ki ratio for human leukocyte elastase to Kinact/Ki ratio for chymotrypsin

Row | Structure (SMILES) | Ratio [2] | Ratio [3] | Ratio [4] | Ratio [5] | further results
1 | CSc1ccc(OP(=O)(Oc2ccc(SC)cc2)C(NC(=O)[C@@H]2CCCN2C(=O)[C@@H](NC(=O)OC(C)(C)C)C(C)C)C(C)C)cc1 (mixture of isomers) | 217000 M⁻¹ s⁻¹ | 900 M⁻¹ s⁻¹ | < 50 M⁻¹ s⁻¹ | 14000 M⁻¹ s⁻¹ | solubility [1]: 0.36 mM; half-life [6]: 6.2 h; half-life [7]: 28 h; Ratio [8]: 15; solubility [9]: 0.36 mM
2 | CCCCC(NC(=O)[C@@H]1CCCN1C(=O)[C@@H](NC(=O)OC(C)(C)C)C(C)C)P(=O)(Oc1ccc(SC)cc1)Oc1ccc(SC)cc1 (mixture of isomers) | 8100 M⁻¹ s⁻¹ | 4250 M⁻¹ s⁻¹ | < 50 M⁻¹ s⁻¹ | 9700 M⁻¹ s⁻¹ | Ratio (Homo sapiens [10]): 2
3 | CSc1ccc(OP(=O)(Oc2ccc(SC)cc2)[C@@H](NC(=O)[C@@H]2CCCN2C(=O)[C@@H](NC(=O)Cn2ccc(=O)n(CC(=O)O)c2=O)C(C)C)C(C)C)cc1 | 1.08e+06 M⁻¹ s⁻¹ | 40200 M⁻¹ s⁻¹ | 235 M⁻¹ s⁻¹ | 309000 M⁻¹ s⁻¹ | Ratio (Homo sapiens [10]): 27; Ratio [8]: 3.5
4 | CSc1ccc(OP(=O)(Oc2ccc(SC)cc2)C(NC(=O)[C@@H]2CCCN2C(=O)[C@@H](NC(=O)Cn2cc(C)c(=O)n(CC(=O)O)c2=O)C(C)C)C(C)C)cc1 (mixture of isomers) | 965000 M⁻¹ s⁻¹ | 22900 M⁻¹ s⁻¹ | 140 M⁻¹ s⁻¹ | 118000 M⁻¹ s⁻¹ | solubility [1]: 6.11 mM; Ratio (Homo sapiens [10]): 42; half-life [6]: 3.95 h; half-life [7]: 100 h; Ratio [8]: 8.2; solubility [9]: 6.11 mM
5 | CSc1ccc(OP(=O)(Oc2ccc(SC)cc2)[C@@H](NC(=O)[C@@H]2CCCN2C(=O)[C@@H](NC(=O)COc2ccc(OCC(=O)O)cc2)C(C)C)C(C)C)cc1 | 2.35e+06 M⁻¹ s⁻¹ | 6450 M⁻¹ s⁻¹ | < 50 M⁻¹ s⁻¹ | 39200 M⁻¹ s⁻¹ | Ratio (Homo sapiens [10]): 365; Ratio [8]: 60; Activity [11]: 15%
6 | CC(C)C(NC(=O)[C@@H]1CCCN1C(=O)[C@@H](NC(=O)OC(C)(C)C)C(C)C)P(=O)(Oc1ccccc1)Oc1ccccc1 (mixture of isomers) | 46100 M⁻¹ s⁻¹ | < 50 M⁻¹ s⁻¹ | < 50 M⁻¹ s⁻¹ | 22800 M⁻¹ s⁻¹ | Ratio [8]: 2
7 | CSc1ccc(OP(=O)(Oc2ccc(SC)cc2)C(NC(=O)[C@@H]2CCCN2C(=O)[C@@H](NC(=O)COc2ccc(OCC(=O)O)cc2)C(C)C)C(C)C)cc1 (mixture of isomers) | 970000 M⁻¹ s⁻¹ | 4000 M⁻¹ s⁻¹ | < 50 M⁻¹ s⁻¹ | 19100 M⁻¹ s⁻¹ | degraded at 48 h [12]: 16%; solubility [1]: 6.23 mM; Ratio (Homo sapiens [10]): 245; half-life [6]: 8 h; half-life [7]: 150 h; remaining at 144 h [13]: > 50%; Ratio [8]: 50.8; solubility [9]: 6.23 mM
8 | CSc1ccc(OP(=O)(Oc2ccc(SC)cc2)C(NC(=O)[C@@H]2CCCN2C(=O)[C@@H](NC(=O)Cn2ccc(=O)n(CC(=O)O)c2=O)C(C)C)C(C)C)cc1 (mixture of isomers) | 460000 M⁻¹ s⁻¹ | 28300 M⁻¹ s⁻¹ | 130 M⁻¹ s⁻¹ | 140000 M⁻¹ s⁻¹ | solubility [1]: 6.22 mM; half-life [6]: 4.55 h; half-life [7]: 100 h; solubility [9]: 6.22 mM
9 | COC(=O)c1cccc(OP(=O)(Oc2cccc(C(=O)OC)c2)C(CC(C)C)NC(=O)[C@@H]2CCCN2C(=O)[C@@H](NC(=O)OC(C)(C)C)C(C)C)c1 (some centres not stated) | 122000 M⁻¹ s⁻¹ | 166000 M⁻¹ s⁻¹ | 2800 M⁻¹ s⁻¹ | 76900 M⁻¹ s⁻¹ | Ratio (Homo sapiens [14]): > 1.3
10 | CCCC(NC(=O)[C@@H]1CCCN1C(=O)[C@@H](NC(=O)OC(C)(C)C)C(C)C)P(=O)(Oc1ccc(SC)cc1)Oc1ccc(SC)cc1 (mixture of isomers) | 56200 M⁻¹ s⁻¹ | 2800 M⁻¹ s⁻¹ | 420 M⁻¹ s⁻¹ | 54800 M⁻¹ s⁻¹ | Ratio (Homo sapiens [10]): 20
11 | COc1ccc(C(=O)N[C@H](C(=O)N2CCC[C@H]2C(=O)NC(C(C)C)P(=O)(Oc2ccc(SC)cc2)Oc2ccc(SC)cc2)C(C)C)cc1 (mixture of isomers) | 304000 M⁻¹ s⁻¹ | < 50 M⁻¹ s⁻¹ | < 50 M⁻¹ s⁻¹ | 4700 M⁻¹ s⁻¹ | solubility [1]: 0.17 mM; half-life [6]: 3.8 h; half-life [7]: 26 h; solubility [9]: 0.17 mM
12 | CCCC(NC(=O)[C@@H]1CCCN1C(=O)[C@@H](NC(=O)OC(C)(C)C)C(C)C)P(=O)(Oc1ccc(C(C)(C)C)cc1)Oc1ccc(C(C)(C)C)cc1 (mixture of isomers) | < 50 M⁻¹ s⁻¹ |  |  | < 50 M⁻¹ s⁻¹ | inhibition [3]: < 5%; inhibition [4]: < 5%
13 | CSc1ccc(OP(=O)(Oc2ccc(SC)cc2)C(CC(C)C)NC(=O)[C@@H]2CCCN2C(=O)[C@@H](NC(=O)OC(C)(C)C)C(C)C)cc1 (mixture of isomers) | 4100 M⁻¹ s⁻¹ | 21900 M⁻¹ s⁻¹ | 280 M⁻¹ s⁻¹ | 11200 M⁻¹ s⁻¹ | 
14 | CCc1ccc(OP(=O)(Oc2ccc(CC)cc2)C(NC(=O)[C@@H]2CCCN2C(=O)[C@@H](NC(=O)OC(C)(C)C)C(C)C)C(C)C)cc1 (mixture of isomers) | 6800 M⁻¹ s⁻¹ |  |  | 6000 M⁻¹ s⁻¹ | inhibition [3]: < 5%; inhibition [4]: < 5%
15 | CSc1ccc(OP(=O)(Oc2ccc(SC)cc2)C(C)NC(=O)[C@@H]2CCCN2C(=O)[C@@H](NC(=O)OC(C)(C)C)C(C)C)cc1 (mixture of isomers) | 3500 M⁻¹ s⁻¹ | < 50 M⁻¹ s⁻¹ | < 50 M⁻¹ s⁻¹ | 11400 M⁻¹ s⁻¹ | 
16 | CSc1ccc(OP(=O)(Oc2ccc(SC)cc2)C(NC(=O)[C@@H]2CCCN2C(=O)[C@H](CC(C)C)NC(=O)OCc2ccccc2)C(C)C)cc1 (mixture of isomers) | 86200 M⁻¹ s⁻¹ | 800 M⁻¹ s⁻¹ |  | 1000 M⁻¹ s⁻¹ | inhibition [4]: < 5%
17 | COc1ccc(OP(=O)(Oc2ccc(OC)cc2)C(CC(C)C)NC(=O)[C@@H]2CCCN2C(=O)[C@@H](NC(=O)OC(C)(C)C)C(C)C)cc1 (mixture of isomers) | 270 M⁻¹ s⁻¹ | 1700 M⁻¹ s⁻¹ | < 50 M⁻¹ s⁻¹ | 960 M⁻¹ s⁻¹ | 
18 | CSc1ccc(OP(=O)(Oc2ccc(SC)cc2)C(NC(=O)[C@@H]2CCCN2C(=O)[C@H](COC(C)(C)C)NC(=O)OCc2ccccc2)C(C)C)cc1 (mixture of isomers) | 162000 M⁻¹ s⁻¹ | 500 M⁻¹ s⁻¹ | < 50 M⁻¹ s⁻¹ | 4300 M⁻¹ s⁻¹ | 
19 | CSc1ccc(OP(=O)(Oc2ccc(SC)cc2)C(NC(=O)[C@@H]2CCCN2C(=O)[C@H](CC(C)C)NC(=O)OC(C)(C)C)C(C)C)cc1 (mixture of isomers) | 128000 M⁻¹ s⁻¹ | 150 M⁻¹ s⁻¹ | < 50 M⁻¹ s⁻¹ | 7000 M⁻¹ s⁻¹ | 
20 | CCc1ccc(OP(=O)(Oc2ccc(CC)cc2)C(C)NC(=O)[C@@H]2CCCN2C(=O)[C@@H](NC(=O)OC(C)(C)C)C(C)C)cc1 (mixture of isomers) | 870 M⁻¹ s⁻¹ | < 50 M⁻¹ s⁻¹ |  | 1100 M⁻¹ s⁻¹ | inhibition [4]: < 5%
21 | CSc1ccc(OP(=O)(Oc2ccc(SC)cc2)C(NC(=O)[C@@H]2CCCN2C(=O)CNC(=O)OC(C)(C)C)C(C)C)cc1 (mixture of isomers) | 35000 M⁻¹ s⁻¹ | < 50 M⁻¹ s⁻¹ | < 50 M⁻¹ s⁻¹ | 5100 M⁻¹ s⁻¹ | 
22 | CSc1ccc(OP(=O)(Oc2ccc(SC)cc2)[C@H](NC(=O)[C@@H]2CCCN2C(=O)[C@@H](NC(=O)COc2ccc(OCC(=O)O)cc2)C(C)C)C(C)C)cc1 | 1550 M⁻¹ s⁻¹ | < 50 M⁻¹ s⁻¹ | < 50 M⁻¹ s⁻¹ | 85 M⁻¹ s⁻¹ | 
23 | CSc1ccc(OP(=O)(Oc2ccc(SC)cc2)[C@H](NC(=O)[C@@H]2CCCN2C(=O)[C@@H](NC(=O)Cn2cc(C)c(=O)n(CC(=O)O)c2=O)C(C)C)C(C)C)cc1 | 4100 M⁻¹ s⁻¹ | < 50 M⁻¹ s⁻¹ |  | 300 M⁻¹ s⁻¹ | inhibition [4]: < 5%
24 | CSc1ccc(OP(=O)(Oc2ccc(SC)cc2)[C@H](NC(=O)[C@@H]2CCCN2C(=O)[C@@H](NC(=O)OC(C)(C)C)C(C)C)C(C)C)cc1 | 2650 M⁻¹ s⁻¹ | < 50 M⁻¹ s⁻¹ |  | < 50 M⁻¹ s⁻¹ | inhibition [4]: < 5%

From ChEMBL document CHEMBL2163241, “Human neutrophil elastase phosphonic inhibitors with improved potency of action” (J Med Chem, 2012)
